Compound activity as filed in PubChem BioAssay.
In the library only some 3.5% were active in any assay of this set; here they are far more common.
FN deposition inh: inhibitors of fibronectin matrix deposition, primary screen, AH1F cells, Alexa488-fibronectin fluorescence, plate reader; AID 743247, 2014; inhibition, % at 12.6 µM; 350,000 compounds, 0.086% hits; AH1F fibroblasts, overnight;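 active = mean inhibition across replicates of 30% or more, regardless of how many single replicates reach that level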;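 also: positive control wells lacked labelled fibronectin entirely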
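Material: AH1F fibroblast monolayer depositing Alexa488-labelled fibronectin into matrix / Amount: 10000 AH1F cells per well / Signal: fluorescence 485/525 nm / Medium: DMEM, 2% serum / Compound: single dose, pinned / Incubation: 1 h cell adhesion before compound, then overnight fibronectin incubation / Reagent: Alexa488-FN, 24 nM final / Read-out: inhibition of fibronectin deposition signal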
PGC1a acetyl inh: inhibitors of PGC1a acetylation signal, primary screen, cell-based, U2OS, AlphaScreen, inhibitor mode | 350,000 compounds, 0.17% hits | AID 651687, 2012 | inhibition, % at 15.6 µM | AlphaScreen anti-acetyl-lysine; with virally co-expressed GCN5 acetyltransferase;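 active = every replicate shows inhibition of at least 40%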;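 also: 0% = neutral control wells and 100% = positive control wells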
PglD DTNB: C. jejuni PglD acetyltransferase inhibitors, primary screen, biochemical, DTNB colorimetric, single point; UDP-N-acetylbacillosamine N-acetyltransferase PglD (Campylobacter jejuni); purified PglD enzyme, DTNB colorimetric CoA detection; inhibition, % at 12.5 µM; 360,000 compounds, 0.098% hits; AID 602405, 2012; in the data active = inhibition above about 16%, passing the limit was not always enough
DENV2 CPE: inhibitors of DENV2 cytopathic effect, primary screen, cell-based, plate reader, single concentration; DENV2-infected cells, cytopathic effect rescue; CPE inhibition, % at 9.99 µM; 350,000 compounds, 1.7% hits; in the data active = CPE inhibition above about 20%, passing the limit was not always enough; tested in BHK-21 cells;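 also: 0% = median of neutral control wells and 100% = median of positive control wells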
Ecoli rRNA inh: reduced GFP signal of wild-type E. coli, primary screen, bacterial rRNA inhibitor project, GFP/RFP fluorescence, OD600, single point; E. coli WT GFP vs humanized-ribosome RFP mutants, 24 h; active compounds read low; DMSO median 0, no signal -100; GFP signal change (wild-type ribosome), % (concentration not given with the values); 350,000 compounds, 1.6% hits;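 active = significant combined selectivity score with lowered wild-type GFP, culture density cut under 30%, mutant RFP and density less affected; inactive = any of these conditions unmet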
HIV Env fusion: inhibitors of HIV-1 Env-driven cell-cell fusion, primary screen, HeLa-JRFL effector, CEM21 target cells, luciferase | inhibition, % at 12.3 µM | 360,000 compounds, 1.1% hits | AID 651610, 2012;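 active = mean replicate inhibition score of at least 50 and every replicate individually at or above 50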;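 also: 0% = plate neutral controls and 100% = maraviroc near 300 nM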
* = called active by the depositor; nt = no result given; [ ] = another dose, or the depositor's remark.

SMILES	FN deposition inh	PGC1a acetyl inh	PglD DTNB	DENV2 CPE	Ecoli rRNA inh	HIV Env fusion
CCNC(=O)Nc1ccc2c(c1)C(=O)N(C)[C@@H]1CC[C@H](CC(=O)NCC3CC3)O[C@H]1CO2	11	0	2	5	1	19[16.7 µM]
CN(C)CC(=O)N[C@H]1C=C[C@@H](CC(=O)NCCN2CCCCC2)O[C@@H]1CO	14	-4	-3	59*	5	-6[16.7 µM]
Cc1ccc(C)c(NS(=O)(=O)c2cc(C(=O)Nc3ccccc3-c3ccccc3)ccc2C)c1	-1	-9	2	nt	nt	71*
CN(C)C(=O)c1ccc(NC(=O)COc2cccc(Oc3ccccc3)c2)cc1	8	nt	3	-1	-27*	-1
C[C@@H]1CN([C@H](C)CO)C(=O)Cc2cc(NC(=O)CCC(F)(F)F)ccc2O[C@H]1CN(C)CC1CC1	7	27	1	-4	0	7[16.7 µM]
COc1ccccc1-c1ccc(SCc2ccc(F)cc2)nn1	nt	4	nt	1	-31*	21
CO[C@@H]1CN(C)C(=O)c2ccc(NC(=O)C3CCC3)cc2OC[C@@H](C)N(S(=O)(=O)c2ccc(Cl)cc2)C[C@H]1C	0	nt	4	2	-4	nt
CCCC(NC(=O)Cc1c(C)c2cc3c(C)c(C)oc3c(C)c2oc1=O)C(=O)N[C@@H](Cc1ccccc1)C(=O)O (stereo not given in full)	nt	6	-1	49*	nt	nt
CC(NC(=O)C12CC3CC(CC(C3)C1)C2)C(=O)N/N=C/C1=C(N2CCOCC2)C(=C\c2ccccc2)/CC1 (stereo not given)	0	nt	0	133*	3	25
CN(C)C(CNC(=O)c1cc(S(=O)(=O)N(C)c2ccccc2)ccc1Cl)c1cccs1 (stereo not given)	5	15	-2	-1	-35*	36
Cc1cccc(S(=O)(=O)N2CCCCN3[C@H](C2)[C@H](c2ccc(-c4ccccc4)cc2)[C@@H]3CO)c1	nt	-11	2	-11	nt	nt
